ChEMBL document CHEMBL3244308, “Potential antitumor agents. 22. Latentiated congeners of the 4'-(9-acridinylamino)methanesulfonanilides” (J Med Chem, 1977)

Key:
Mus musculus = assay: Toxicity in ip dosed mouse assessed as optimum dose that providing maximum increase in life span administered qd for 1 to 5 days; type: organism-based; details: in vivo
How it was run: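 Mice were C3H/DBA2 F1 hybrids weighing 18.5-22.5 g. L1210 cells (10^5) were implanted ip or sc above the right axilla. Daily ip treatment began 24 h later and continued for 5 days (dq 1-5), given in water or as a homogenized suspension in aqueous methylcellulose. The optimum dose (mg/kg/day) is the one giving maximum life-span increase (T/C% - 100). Groups were six mice; 50-day survivors were counted.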

L1210 = assay: Antitumor activity against mouse L1210 cells intraperitoneally xenografted in ip dosed C3H/DBA2 F1 hybrid mouse assessed as increase in host lifespan administered daily for 5 days starting 24 hrs post-tumor implantation; type: functional
How it was run: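 10⁵ L1210 cells implanted ip into 18.5-22.5-g C3H/DBA2 F1 mice. Daily ip treatment for 5 days from 24 h after implant, as water-soluble salts (methanesulfonate or hydrochloride) or as homogenized suspensions in aqueous methylcellulose. Groups of six mice. Read-out is increase in life span (T/C% − 100) at the optimum dose (maximal life-span increase, mg/kg/day); 50-day survivors counted.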

[1] = Lipophilic-hydrophilic balance, Rm of the compound by reversed-phase partition chromatography; type: physicochemical

Compound | Activity (Mus musculus) | ILS (L1210) | Rm [1]
CCCC(=O)N(c1ccc(Nc2c3ccccc3nc3c(C)cccc23)c(OC)c1)S(C)(=O)=O | 75 mg/kg | 52% | 0.53
CCC(=O)N(c1ccc(Nc2c3ccccc3nc3c(C)cccc23)c(OC)c1)S(C)(=O)=O | 25 mg/kg | 31% | 0.37
COc1cc(N(C(C)=O)S(C)(=O)=O)ccc1Nc1c2ccccc2nc2c(C)cccc12 | 7.5 mg/kg | 38% | 0.24
CCCC(=O)N(c1ccc(Nc2c3ccccc3nc3cc([N+](=O)[O-])ccc23)cc1)S(C)(=O)=O | 50 mg/kg | 52% | 0.27
CCN(CC)/N=N/c1ccc2c(Nc3ccc(NS(C)(=O)=O)cc3)c3ccccc3nc2c1 | – | – | 0.49
CCCCC(=O)N(c1ccc(Nc2c3ccccc3nc3c(C)cccc23)c(OC)c1)S(C)(=O)=O | 250 mg/kg | 50% | 0.66
CCCCCC(=O)N(c1ccc(Nc2c3ccccc3nc3c(C)cccc23)c(OC)c1)S(C)(=O)=O | 66 mg/kg | 39% | 0.79
CCCC(=O)N(c1ccc(Nc2c3ccccc3nc3ccccc23)cc1)S(C)(=O)=O.Cl | 400 mg/kg | 31% | 0.28
CCCCCC(=O)N(c1ccc(Nc2c3ccccc3nc3ccccc23)cc1)S(C)(=O)=O.Cl | 150 mg/kg | 41% | 0.45
CCCCCCCC(=O)N(c1ccc(Nc2c3ccccc3nc3ccccc23)cc1)S(C)(=O)=O.Cl | 400 mg/kg | 41% | 0.68
CCCCCCCCC(=O)N(c1ccc(Nc2c3ccccc3nc3ccccc23)cc1)S(C)(=O)=O.Cl | 400 mg/kg | 31% | 0.74
CCOC(=O)CCC(=O)N(c1ccc(Nc2c3ccccc3nc3c(C)cccc23)c(OC)c1)S(C)(=O)=O | 18 mg/kg | 43% | 0.62
CC(C)(C)C(=O)N(c1ccc(Nc2c3ccccc3nc3ccccc23)cc1)S(C)(=O)=O.Cl | 250 mg/kg | 47% | 0.31
CC(=O)N(c1ccc(Nc2c3ccccc3nc3cc(N)ccc23)cc1)S(C)(=O)=O.Cl | 2 mg/kg | 74% | -0.22
Br.CCC(=O)N(c1ccc(Nc2c3ccccc3nc3cc(N)ccc23)cc1)S(C)(=O)=O | 2 mg/kg | 49% | -0.04
CCCC(=O)N(c1ccc(Nc2c3ccccc3nc3cc(N)ccc23)cc1)S(C)(=O)=O.Cl | 1 mg/kg | 53% | 0.13
CCCCC(=O)N(c1ccc(Nc2c3ccccc3nc3cc(N)ccc23)cc1)S(C)(=O)=O.Cl | 1 mg/kg | 61% | 0.31
CCCCCC(=O)N(c1ccc(Nc2c3ccccc3nc3cc(N)ccc23)cc1)S(C)(=O)=O.Cl | 2 mg/kg | 46% | 0.43
CCCCCCC(=O)N(c1ccc(Nc2c3ccccc3nc3cc(N)ccc23)cc1)S(C)(=O)=O.Cl | 2 mg/kg | 31% | 0.51
CCCCCCCC(=O)N(c1ccc(Nc2c3ccccc3nc3cc(N)ccc23)cc1)S(C)(=O)=O.Cl | 2.5 mg/kg | 119% | 0.57
CCOC(=O)CCC(=O)N(c1ccc(Nc2c3ccccc3nc3c(C)cccc23)c(OC)c1)S(C)(=O)=O.CS(=O)(=O)O | 13.3 mg/kg | 40% | –
CCCOC(=O)CCC(=O)N(c1ccc(Nc2c3ccccc3nc3c(C)cccc23)c(OC)c1)S(C)(=O)=O | 75 mg/kg | – | 0.75
CS(=O)(=O)Nc1ccc(Nc2c3ccccc3nc3cc(N)ccc23)cc1 | 2.5 mg/kg | 81% | -0.17
